Source: ChEMBL document CHEMBL1147605, “Syntheses and biological evaluation of new fluoroquinolone antibacterials containing chiral oxiimino pyrrolidine” (Bioorg Med Chem Lett, 2004)
In brackets after ≈: the same amount, converted by molar mass.

Legend:
HepG2 = test: Cytotoxicity was determined for the compound in HepG2 cell line; format: functional, cell-based; conditions: Homo sapiens
[1] = Time for maximum plasma concentration reached by compound was determined in rats at 50 mg/kg dose; format: ADME, organism-based; parameters: dose 50 mg/kg; conditions: rat
Procedure, shortened: (§1)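 Pharmacokinetics were measured in SD rats given 50mg/kg, reporting Cmax, Tmax, T1/2 and AUC.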

[2] = system: Staphylococcus epidermidis; test: In vitro antibacterial activity against the Ofloxacin Resistant Staphylococcus epidermidis 319; format: functional
Procedure, shortened: (§2)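 MICs by agar dilution following National Committee for Clinical Laboratory Standards recommendations; all strains obtained from Hoechst.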

Staphylococcus aureus [3] = test: In vitro antibacterial activity against the Methicillin-Resistant Staphylococcus aureus (MRSA) 707 E; format: functional; procedure, shortened: as §2
Pseudomonas aeruginosa [4] = test: In vitro antibacterial activity against the Ofloxacin Resistant Pseudomonas aeruginosa 279II; format: functional; procedure, shortened: as §2
Streptococcus pyogenes [5] = test: In vitro antibacterial activity against the Streptococcus pyogenes 77A; format: functional
[6] = system: Staphylococcus epidermidis; test: In vitro antibacterial activity against the Ofloxacin Resistant Staphylococcus epidermidis 291; format: functional; procedure, shortened: as §2
Escherichia coli [7] = test: In vitro antibacterial activity against the Escherichia coli DC 2; format: functional
Staphylococcus aureus [8] = test: In vitro antibacterial activity against the Ofloxacin Resistant Staphylococcus aureus 293; format: functional; procedure, shortened: as §2
Staphylococcus aureus [9] = test: In vitro antibacterial activity against the Ofloxacin Resistant Staphylococcus aureus 303; format: functional; procedure, shortened: as §2
Salmonella typhimurium = test: In vitro antibacterial activity against the Salmonella Typhimurium; format: functional, Salmonella enterica subsp. enterica serovar Typhimurium; conditions: Salmonella enterica
Staphylococcus aureus [10] = test: In vitro antibacterial activity against the Methicillin-Resistant Staphylococcus aureus (MRSA) 701 E; format: functional; procedure, shortened: as §2
Staphylococcus aureus [11] = test: In vitro antibacterial activity against the Ofloxacin Resistant Staphylococcus aureus 179; format: functional; procedure, shortened: as §2
Enterococcus sp. = test: In vitro antibacterial activity against the Ofloxacin Resistant Enterococcus knothe 101; format: functional; procedure, shortened: as §2
Staphylococcus aureus [12] = test: In vitro antibacterial activity against the Methicillin-Resistant Staphylococcus aureus (MRSA) 692 E; format: functional; procedure, shortened: as §2
Klebsiella = test: In vitro antibacterial activity against the Ofloxacin Resistant Klebsiella species 30-92; format: functional; procedure, shortened: as §2
Streptococcus pyogenes [13] = test: In vitro antibacterial activity against the Streptococcus pyogenes 308A; format: functional
[14] = Maximum plasma concentration reached by compound was determined in rats at 50 mg/kg dose; format: ADME, organism-based; parameters: dose 50 mg/kg; conditions: rat; procedure, shortened: as §1
Enterobacter cloacae = test: In vitro antibacterial activity against the Enterobacter cloacae 1321 E; format: functional
V79-4 = test: Cytotoxicity was determined for the compound in V79-4 cell line; format: functional, cell-based; conditions: Cricetulus griseus
Staphylococcus aureus [15] = test: In vitro antibacterial activity against the Staphylococcus aureus SG511; format: functional
Escherichia coli [16] = test: In vitro antibacterial activity against the Escherichia coli 078; format: functional
Pseudomonas aeruginosa [17] = test: In vitro antibacterial activity against the Pseudomonas aeruginosa 1592E; format: functional
[18] = Plasma concentration for the compound was determined in rats at 50 mg/kg dose; format: ADME, organism-based; parameters: dose 50 mg/kg; conditions: rat; procedure, shortened: as §1
Pseudomonas aeruginosa [19] = test: In vitro antibacterial activity against the Pseudomonas aeruginosa 1771M; format: functional
Staphylococcus aureus [20] = test: In vitro antibacterial activity against the Methicillin-Resistant Staphylococcus aureus (MRSA) 697 E; format: functional; procedure, shortened: as §2
Staphylococcus aureus [21] = test: In vitro antibacterial activity against the Methicillin-Resistant Staphylococcus aureus (MRSA) 690 E; format: functional; procedure, shortened: as §2
[22] = Half-life period for the compound was determined in rats at 50 mg/kg dose; format: ADME, organism-based; parameters: dose 50 mg/kg; conditions: rat, in vivo
Staphylococcus aureus [23] = test: In vitro antibacterial activity against the Methicillin-Resistant Staphylococcus aureus (MRSA) 705 E; format: functional; procedure, shortened: as §2
Staphylococcus aureus [24] = test: In vitro antibacterial activity against the Staphylococcus aureus 285; format: functional

SMILES	IC50 (HepG2) [µg/mL]	MIC [2] [µg/mL]	MIC (Streptococcus pyogenes [5]) [µg/mL]	MIC [6] [µg/mL]	MIC (Escherichia coli [7]) [µg/mL]	MIC (Staphylococcus aureus [8]) [µg/mL]	MIC (Staphylococcus aureus [9]) [µg/mL]	MIC (Salmonella typhimurium) [µg/mL]	MIC (Staphylococcus aureus [10]) [µg/mL]	MIC (Staphylococcus aureus [11]) [µg/mL]	MIC (Enterococcus sp.) [µg/mL]	MIC (Staphylococcus aureus [12]) [µg/mL]	MIC (Klebsiella) [µg/mL]	MIC (Streptococcus pyogenes [13]) [µg/mL]	MIC (Enterobacter cloacae) [µg/mL]	MIC (Staphylococcus aureus [15]) [µg/mL]	MIC (Escherichia coli [16]) [µg/mL]	MIC (Pseudomonas aeruginosa [17]) [µg/mL]	MIC (Pseudomonas aeruginosa [19]) [µg/mL]	MIC (Staphylococcus aureus [24]) [µg/mL]	further results
CO/N=C1\CN(c2c(F)c(N)c3c(=O)c(C(=O)O)cn(C4CC4)c3c2F)C[C@]1(C)CN.Cl	11.6	0.025	< 0.002	0.049	< 0.002	0.013	0.013	< 0.002	< 0.002	0.013	0.013	< 0.002	0.781	0.004	< 0.002	< 0.002	< 0.002	0.391	0.195	–	Tmax [1]: 1 h; MIC (Staphylococcus aureus [3]): < 0.002 µg/mL; MIC (Pseudomonas aeruginosa [4]): 3.12 µg/mL; Cmax [14]: 6670 ng/mL; IC50 (V79-4): 0.21 µg/mL; AUC [18]: 68800 ng·h/mL; MIC (Staphylococcus aureus [20]): < 0.002 µg/mL; MIC (Staphylococcus aureus [21]): < 0.002 µg/mL; half-life [22]: 6.94 h; MIC (Staphylococcus aureus [23]): < 0.002 µg/mL
CO/N=C1\CN(c2c(F)c(N)c3c(=O)c(C(=O)O)cn(C4CC4)c3c2F)C[C@@]1(C)CN.Cl	–	0.781	0.013	0.391	0.013	0.195	0.195	< 0.002	0.007	0.195	0.195	0.004	1.56	0.049	< 0.002	< 0.002	0.004	0.391	0.195	0.004	MIC (Pseudomonas aeruginosa [4]): 3.12 µg/mL; MIC (Staphylococcus aureus [20]): 0.004 µg/mL; MIC (Staphylococcus aureus [21]): 0.004 µg/mL; MIC (Staphylococcus aureus [23]): 0.007 µg/mL
CO/N=C1\CN(c2cc3c(cc2F)c(=O)c(C(=O)O)cn3C2CC2)CC1(C)CN.Cl (stereo not drawn)	–	–	0.013	–	0.025	–	–	0.013	–	–	–	–	–	0.098	0.013	0.007	0.013	0.781	0.391	0.013	–
CO/N=C1\CN(c2c(F)cc3c(=O)c(C(=O)O)cn(C4CC4)c3c2F)CC1(C)CN.Cl (stereo not drawn)	–	–	0.025	–	0.049	–	–	0.025	–	–	–	–	–	0.098	0.013	0.013	0.025	1.56	0.781	0.013	–
O=C(O)c1cn(C2CC2)c2cc(N3CCNCC3)c(F)cc2c1=O [CIPROFLOXACIN]	37.5 (≈ 113 µM)	100 (≈ 302 µM)	0.391 (≈ 1.18 µM)	50 (≈ 151 µM)	0.098 (≈ 0.296 µM)	12.5 (≈ 37.7 µM)	12.5 (≈ 37.7 µM)	–	0.391 (≈ 1.18 µM)	12.5 (≈ 37.7 µM)	0.781 (≈ 2.36 µM)	0.391 (≈ 1.18 µM)	1.56 (≈ 4.72 µM)	3.12 (≈ 9.43 µM)	–	0.195 (≈ 0.589 µM)	–	0.195 (≈ 0.589 µM)	0.098 (≈ 0.296 µM)	0.781 (≈ 2.36 µM)	Tmax [1]: 0.5 h; MIC (Staphylococcus aureus [3]): 0.195 µg/mL (≈ 0.589 µM); IC50 (V79-4): 58.5 µg/mL (≈ 177 µM); AUC [18]: 12700 ng·h/mL; MIC (Staphylococcus aureus [20]): 0.391 µg/mL (≈ 1.18 µM); MIC (Staphylococcus aureus [21]): 0.391 µg/mL (≈ 1.18 µM); MIC (Staphylococcus aureus [23]): 0.391 µg/mL (≈ 1.18 µM)
CO/N=C1\CN(c2nc3c(cc2F)c(=O)c(C(=O)O)cn3C2CC2)CC1CN (stereo not drawn) [GEMIFLOXACIN]	13.5 (≈ 34.6 µM)	3.12 (≈ 8.03 µM)	0.025 (≈ 0.0642 µM)	1.56 (≈ 4.01 µM)	0.025 (≈ 0.0642 µM)	0.781 (≈ 2.01 µM)	0.781 (≈ 2.01 µM)	0.004 (≈ 0.0103 µM)	0.098 (≈ 0.252 µM)	0.781 (≈ 2.01 µM)	0.098 (≈ 0.252 µM)	0.049 (≈ 0.126 µM)	0.781 (≈ 2.01 µM)	0.195 (≈ 0.501 µM)	0.004 (≈ 0.0103 µM)	0.013 (≈ 0.0334 µM)	0.007 (≈ 0.018 µM)	0.391 (≈ 1 µM)	0.195 (≈ 0.501 µM)	0.025 (≈ 0.0642 µM)	Tmax [1]: 1 h; MIC (Staphylococcus aureus [3]): 0.025 µg/mL (≈ 0.0642 µM); MIC (Pseudomonas aeruginosa [4]): 6.25 µg/mL (≈ 16.1 µM); Cmax [14]: 6630 ng/mL; IC50 (V79-4): 10.1 µg/mL (≈ 25.9 µM); AUC [18]: 25800 ng·h/mL; MIC (Staphylococcus aureus [20]): 0.049 µg/mL (≈ 0.126 µM); MIC (Staphylococcus aureus [21]): 0.098 µg/mL (≈ 0.252 µM); half-life [22]: 2.12 h; MIC (Staphylococcus aureus [23]): 0.098 µg/mL (≈ 0.252 µM)
N[C@@H]1[C@H]2CN(c3nc4c(cc3F)c(=O)c(C(=O)O)cn4-c3ccc(F)cc3F)C[C@@H]12 [TROVAFLOXACIN]	11.2 (≈ 26.8 µM)	–	–	–	–	–	–	–	–	–	–	–	–	–	–	–	–	–	–	–	IC50 (V79-4): 3.77 µg/mL (≈ 9.05 µM)
